In PMC6331712 (ChemistryOpen, 2019):
Values joined by “and” are separate entries in the source; they are usually repeats but may differ in a detail not shown here. Equal values may be shown once.

Key:
HEP‐G2 cells = assay: MTT cell viability assay, HEP-G2 cells; format: cell-based, human; conditions: for LD50 / LD25: HEP‐G2 cells, MTT; for LD50: 24 h exposure; for LD25: 48 h exposure; for Tox./Act. (toxicity/activity ratio, safety index): average LD25 (48 h, HEP‐G2) divided by average EC50 (KV7.2/3)
TAMH cells = assay: MTT cell viability assay, TAMH cells; format: cell-based, mouse; conditions: for LD50 / LD25: TAMH cells, MTT; for LD50: 24 h exposure; for LD25: 48 h exposure; for Tox./Act. (toxicity/activity ratio, safety index): average LD25 (48 h, TAMH) divided by average EC50 (KV7.2/3)
Procedure, shortened: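 MTT viability read-out in TAMH (transgenic mouse hepatocyte) and HEP-G2 (human hepatoma) cell lines. LD50 was taken after 24 h of exposure. […] LD50 values are means with standard deviations of 4–5 independent determinations. The ratio uses the mean EC50 from a thallium-flux KV7.2/3 assay (30 min exposure, four-parameter logistic fit).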

[1] = LogD7.4 determination from HPLC retention times with calibration curve; format: physicochemical; conditions: pH 7.4; for logD 7.4: from HPLC retention factor and calibration curve
KV7.2/KV7.3 channel = KV7.2/KV7.3 channel (Homo sapiens, UniProt O43525+O43526); format: cell-based; conditions: for Emax: HEK293; for KV7.2/KV7.3 channel opening activity (in words): thallium flux assay, compared with 1
[2] = Anodic peak potential by cyclic voltammetry; format: physicochemical; conditions: 1.0 mM compound in 100 mM TRIS‐buffer (pH 7.4)

Sequence of KV7.2/KV7.3 channel (O43525 whole entry): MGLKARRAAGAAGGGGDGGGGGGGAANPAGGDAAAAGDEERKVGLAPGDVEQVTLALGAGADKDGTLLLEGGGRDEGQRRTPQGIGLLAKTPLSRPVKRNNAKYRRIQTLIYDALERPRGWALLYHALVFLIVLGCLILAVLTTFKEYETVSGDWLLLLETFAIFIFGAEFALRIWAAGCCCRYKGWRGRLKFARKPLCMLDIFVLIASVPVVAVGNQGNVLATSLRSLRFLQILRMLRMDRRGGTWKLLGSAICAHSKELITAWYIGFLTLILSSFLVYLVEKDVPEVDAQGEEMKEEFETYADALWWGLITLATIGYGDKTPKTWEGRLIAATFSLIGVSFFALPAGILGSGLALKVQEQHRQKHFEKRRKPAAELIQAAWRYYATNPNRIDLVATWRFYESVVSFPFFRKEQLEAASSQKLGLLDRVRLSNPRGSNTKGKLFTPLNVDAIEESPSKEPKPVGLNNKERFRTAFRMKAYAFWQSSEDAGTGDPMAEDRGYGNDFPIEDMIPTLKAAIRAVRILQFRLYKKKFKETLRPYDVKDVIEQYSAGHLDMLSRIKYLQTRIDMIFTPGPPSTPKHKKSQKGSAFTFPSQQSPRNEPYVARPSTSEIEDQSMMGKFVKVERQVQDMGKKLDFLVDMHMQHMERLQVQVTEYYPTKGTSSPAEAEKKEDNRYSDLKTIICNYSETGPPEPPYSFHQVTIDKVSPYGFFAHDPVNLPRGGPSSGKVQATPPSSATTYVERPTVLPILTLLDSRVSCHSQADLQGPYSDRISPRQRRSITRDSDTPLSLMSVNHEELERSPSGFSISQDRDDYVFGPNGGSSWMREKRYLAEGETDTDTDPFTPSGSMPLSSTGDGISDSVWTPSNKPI
Sequence of KV7.2/KV7.3 channel (O43526 whole entry): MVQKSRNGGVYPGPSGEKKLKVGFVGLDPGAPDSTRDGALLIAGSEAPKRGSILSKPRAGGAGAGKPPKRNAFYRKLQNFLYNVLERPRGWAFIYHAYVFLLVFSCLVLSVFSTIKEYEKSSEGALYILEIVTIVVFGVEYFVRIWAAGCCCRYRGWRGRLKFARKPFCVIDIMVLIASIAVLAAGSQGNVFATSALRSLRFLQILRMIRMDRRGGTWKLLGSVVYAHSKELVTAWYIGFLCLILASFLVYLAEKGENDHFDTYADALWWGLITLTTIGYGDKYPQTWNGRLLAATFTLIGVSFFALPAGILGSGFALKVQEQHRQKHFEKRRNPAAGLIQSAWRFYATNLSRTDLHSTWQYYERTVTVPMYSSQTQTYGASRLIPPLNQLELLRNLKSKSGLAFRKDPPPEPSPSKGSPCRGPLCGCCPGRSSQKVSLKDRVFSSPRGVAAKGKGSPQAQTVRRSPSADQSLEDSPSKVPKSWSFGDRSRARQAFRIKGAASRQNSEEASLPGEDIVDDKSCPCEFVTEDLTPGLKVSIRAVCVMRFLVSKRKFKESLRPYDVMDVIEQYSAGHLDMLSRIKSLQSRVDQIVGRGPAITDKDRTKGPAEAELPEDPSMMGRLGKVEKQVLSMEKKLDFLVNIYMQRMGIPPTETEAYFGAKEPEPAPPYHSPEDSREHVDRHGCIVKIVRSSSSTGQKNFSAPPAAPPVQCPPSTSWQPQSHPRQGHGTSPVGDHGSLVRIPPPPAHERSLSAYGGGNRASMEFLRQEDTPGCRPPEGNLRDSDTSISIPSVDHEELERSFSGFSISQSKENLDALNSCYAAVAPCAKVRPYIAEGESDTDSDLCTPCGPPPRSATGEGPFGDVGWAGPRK

Structure (SMILES)	LD50 (HEP‐G2 cells)	LD50 (TAMH cells)	chromatographic logD [1]	EC50 (KV7.2/KV7.3 channel)	Anodic peak potential E pa [2]	LD25 (HEP‐G2 cells)	Tox./Act. (toxicity/activity ratio, safety index) (HEP‐G2 cells)	LD25 (TAMH cells)	Emax (KV7.2/KV7.3 channel)	Tox./Act. (toxicity/activity ratio, safety index) (TAMH cells)	KV7.2/KV7.3 channel opening activity (in words) (KV7.2/KV7.3 channel)	logD 7.4 [1]
CCOC(=O)Nc1ccc([S+]([O-])Cc2ccc(F)cc2)nc1C (centres unmarked) [10 d]	>500 µM	>500 µM	3.02	> 10000 nM	n.o.^[g]	–	–	–	–	–	–	–
CCOC(=O)Nc1ccc(SCc2ccc(F)cc2)nc1C [9 h, E t hyl [6-(4-fluorobenzylthio)-2-methylpyridin-3-yl]carbamate]	>30 µM	>10 µM	3.85	269 ± 31 nM	855 mV	25 ± 16 µM	93	>10 µM	129 ± 3%	–	–	–
CNc1nc(SCc2ccccc2)ccc1NC(=O)Cc1cc(F)cc(F)c1 [9 g, N‐[6‐(Benzylthio)‐2‐(methylamino)pyridin‐3‐yl]‐2‐(3,5‐difluorophenyl)acetamide]	>10 µM	>7.5 µM	4.27	15 ± 2 nM	631 mV	4 ± 4 µM	267	6 ± 3 µM and 6 ± 03 µM	147 ± 9%	400	markedly more potent and effective	–
CCOC(=O)Nc1ccc(SCCN2CCCCC2)nc1N [9 f]	>500 µM	>500 µM	–	–	573 mV	–	–	–	–	–	–	2.04
CCOC(=O)Nc1ccc(NCc2ccc(F)cc2)nc1N [Compound 1, Flupirtine, reference compound]	547 ± 111 µM	487 ± 51 µM	2.96	918 ± 99 nM	350 mV	74 ± 40 µM	81	103 ± 47 µM	100%	112	–	–
Nc1nc(SCc2ccc(F)cc2)ccc1NC(=O)c1ccc(F)c(F)c1 [9 a, N-{2-A mino-6-[(4-fluorobenzyl)thio]pyridin-3-yl}-3,4-difluorobenzamide]	8 ± 3 µM	>30 µM	3.9	260 ± 82 nM	442 mV	4 ± 1 µM	15	13 ± 04 µM	100 ± 23%	50	as active as the marketed drug 1	–
CCOC(=O)Nc1ccc(SCc2ccc(-c3ccccc3)cc2)nc1N [9 b, Ethyl-{6-[(1,1'-biphenyl-4-yl)methylthio]-2-aminopyridin-3-yl}carbamate]	>250 µM	>63 µM	4.34	253 ± 42 nM	452 mV	–	–	14 ± 13 µM	69 ± 9%	55	as active as the marketed drug 1	–
Nc1nc([S+]([O-])Cc2ccc(F)cc2)ccc1NC(=O)c1ccc(F)c(F)c1 (centres unmarked) [10 a, N-[2-Amino-6-(4-fluorobenzylsulfinyl)pyridin-3-yl]-3 ,4-difluorobenzamide]	>125 µM	>100 µM	3.24	> 10000 nM	628 mV	–	–	–	–	–	–	–
CCOC(=O)Nc1ccc(SCc2ccccn2)nc1N [9 d, Ethyl-{2-amino-6-[(pyridin-2-ylmethylthio)pyridin-3-yl]}carbamate]	831 ± 149 µM	>1000 µM	–	–	499 mV	–	–	–	–	–	–	2.62
CCOC(=O)Nc1ccc(SC(=O)c2ccc(F)cc2)nc1N [9 e, S-{6-Amino-5-[(ethoxycarbonyl)amino]pyridin-2-yl} 4-fluorobenzothioate]	>250 µM	>125 µM	3	> 10000 nM	573 mV	–	–	–	–	–	inactive in the tested concentration range	–
CCOC(=O)Nc1ccc(SCc2cc(OC)cc(OC)c2)nc1N [9 c, Ethyl-{2-amino-6-[(3 ,5-dimethoxybenzylthio)pyridin-3-yl]}carbamate]	134 ± 22 µM	>250 µM	–	–	450 mV	–	–	–	–	–	–	3.61
CCOC(=O)Nc1ccc([S+]([O-])Cc2ccc(-c3ccccc3)cc2)nc1N (centres unmarked) [10 b, E t hyl {6-[(1,1'-biphenyl-4-yl)methylsulfinyl]-2-aminopyridin-3-yl}carbamate]	>63 µM	>63 µM	3.72	> 10000 nM	654 mV	–	–	–	–	–	–	–
